Sampled rows, rich in hits. Any-hit rate of the full collection: about 2.3%.
ATG4B inh: blocks human ATG4B protease cleavage of LC3 substrate; Q9Y4P1; ATG4B cleavage of LC3-PLA2, NBD-HPC fluorescence, 1 h; inhibition, % at 8.33 µM; 0.51% of 340,000 active; in the data active means inhibition above about 40%
Target sequence (Q9Y4P1 whole entry, looked up): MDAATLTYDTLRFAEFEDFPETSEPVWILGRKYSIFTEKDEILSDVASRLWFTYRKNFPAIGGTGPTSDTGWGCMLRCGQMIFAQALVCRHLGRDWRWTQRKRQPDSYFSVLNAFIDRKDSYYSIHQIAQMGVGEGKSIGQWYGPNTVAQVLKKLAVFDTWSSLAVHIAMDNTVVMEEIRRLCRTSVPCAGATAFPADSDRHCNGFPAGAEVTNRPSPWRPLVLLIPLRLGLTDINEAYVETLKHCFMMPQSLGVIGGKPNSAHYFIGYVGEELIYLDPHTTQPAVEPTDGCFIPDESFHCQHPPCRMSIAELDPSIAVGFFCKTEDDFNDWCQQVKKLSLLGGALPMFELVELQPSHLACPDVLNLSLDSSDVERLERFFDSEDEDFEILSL
SKN-1 block: inhibitors of C. elegans SKN-1. C. elegans VP596 Pgst-4::GFP/RFP ratio, acrylamide-induced, 24 h. inhibition, % at 21.8 µM. 0.49% of 360,000 active;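 active means interference check ratio from 0.5 to 1.5 plus GFP to RFP signal ratio inhibition reaching or exceeding a fixed threshold, cut at about 30% in these data, passing the limit was not always enough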
MPTP inh: blocks calcium-induced mitochondrial swelling. isolated mouse mitochondria, Ca2+ swelling absorbance, 30 min. inhibition, % at 10 µM. 1.4% of 360,000 active;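 active means inhibition of 50% or more, scaled per plate between neutral and stimulator controls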;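 further: 0% = DMSO wells given calcium and 100% = 1 mM EGTA wells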
MT1-MMP act inh: inhibitors of human MT1-MMP activation; HT1080 RFP-PRO-GFP cells, GFP/RFP ratio fluorescence, overnight; percent of plate control window, DMSO zero; GFP/RFP ratio change, % at 20 µM; 0.061% of 360,000 active; AID 651647;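 active means GFP/RFP ratio change of at least 30% with cell ATP level not reduced by more than half and red fluorescence within 50% of control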
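Test system: HT1080 cells expressing an RFP-PRO-GFP fluorescent reporter construct / Compound dosing: single-point 20 µM compound, 1% DMSO / Schedule: cells overnight before dosing, compound overnight, 37 °C, 5% CO2 / Evaluation: GFP/RFP fluorescence ratio / Control set: DMSO and RFP-L50D-GFP cell wells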
MPTP counter: mitochondrial membrane potential, counter-screen | AID 624504 | inhibition, % at 10 µM | isolated mitochondria, Rhodamine 123 fluorescence | shares compounds with MPTP inh | 78% of 5,000 active; in the data active means inhibition above about 22%;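 further: 0% = DMSO vehicle and 100% = positive control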
MPTP abs DR: MPTP inhibition, dose response swelling confirmation | IC50, µM | AID 651561 | 58% of 780 active | isolated mitochondria swelling, absorbance | shares compounds with MPTP inh; in the data active means IC50 below about 20 µM
MPTP cs DR: active in counter-screen for permeability transition pore inhibitors; isolated mitochondria counterscreen, fluorescence read-out; 49% of 780 active; IC50, µM; shares compounds with MPTP inh; in the data active means IC50 below about 80 µM
* hit, by the source's call; i = inactive; nt = no result shown.

SMILES | ATG4B inh | SKN-1 block | MPTP inh | MT1-MMP act inh | MPTP counter | others
O=C(Nc1cccnc1)Nc1ccc(F)c(Cl)c1 | 4 | 7 | 93* | -4 | 85*
O=[N+]([O-])c1ccc(-c2cnc[nH]2)cc1 | -5 | 0 | 1 | -4 | nt
CC[C@H](C)[C@H](NC(N)=O)C(=O)NCCc1ccc(Cl)cc1Cl | -10 | 11 | -2 | 2 | nt
CCc1ccccc1NC(=O)c1cc(-c2cccc(O)c2)on1 | -9 | -7 | 102* | 0 | 6 | MPTP abs DR=2.1*;MPTP cs DR=>80
CSc1cccc(NC(=S)NC(=O)c2cccnc2)c1 | -1 | 13 | 2 | 1 | nt
COc1ccccc1C(=O)NCCc1nc2ccccc2[nH]1 | 5 | -2 | -7 | 5 | nt
CN(C)CC(C)(C)CNC(=O)c1cc(=O)c2ccccc2o1 | 0 | 10 | -2 | -8 | nt
O=C1NC(=S)SC1=Cc1ccccc1Br | 11 | 1 | 94* | 1 | 74*
C=CCOC(=O)C1=C(C)NC(SCC(=O)Nc2ccc(C)c(Cl)c2)=C(C#N)C1c1ccco1 (stereo unspecified) | -7 | -4 | 72* | -7 | 77*
Cc1ccc(S(=O)(=O)NNC(=O)C2CC=CCC2C(=O)O)cc1 (stereo unspecified) | -7 | -2 | 55* | 1 | 2 | MPTP abs DR=>100;MPTP cs DR=>80
S=C(NCc1ccccc1)Nc1ccc(Cl)cc1 | 27 | 2 | 72* | 1 | 81*
CC(C)(C)c1ccc(/C=C/C(=O)Nc2ccncc2)cc1 | 4 | 6 | 98* | -2 | 92*
CC1CCC2(CC1)NC(=O)N(CC(=O)c1ccc(Cl)s1)C2=O (stereo unspecified) | -4 | -12 | 0 | -2 | nt
O=C(Nc1ccc(OC(F)(F)F)cc1)Oc1ccccc1N1CCCCC1 | 2 | 10 | 82* | 2 | 89*
Cc1ccc(NC(=O)c2ccc(Nc3c([N+](=O)[O-])cc([N+](=O)[O-])cc3[N+](=O)[O-])cc2)cc1 | -4 | -4 | 96* | 13 | 74*
CNC(=S)N/N=C/C1=CCC2CC1C2(C)C (stereo unspecified) | -8 | 9 | -6 | 7 | nt
Cc1ccccc1NC(=O)Nc1ccc(C(F)(F)F)cc1 | 2 | 3 | 80* | 1 | 87*
O=C(COC(=O)c1cccs1)NCC1CCCCC1 | -16 | 7 | 1 | 4 | nt
COc1ccc(OCCOC(=O)c2[nH]c(C)c(C(C)=O)c2C)cc1 | -14 | 5 | 56* | -7 | 31*
Cc1cc(SCC(=O)N/N=C/c2ccc(O)cc2O)c(C)cc1Br | 1 | -5 | 91* | 3 | 56*
O=C(Nc1ccc(Cl)c(Cl)c1)Nc1nnc(-c2ccncc2)s1 | 5 | 11 | 102* | -14 | 87*
c1ccc(CNc2ncnc3nc[nH]c23)nc1 | -8 | 11 | -3 | 4 | nt
O=C(Nc1ccc(F)cc1)Nc1csc2ccccc12 | 6 | 14 | 75* | -5 | 91*
O=C(Nc1ccc(-n2ccc(C(F)(F)F)n2)cc1)Nc1cccc(Cl)c1 | nt | 11 | 75* | -6 | 65*
O=C1N[C@@H](c2ccccc2)COC(=O)[C@@H](Cc2ccc(F)cc2)C/C=C\C[C@H]1CC(=O)N(CCO)Cc1ccccc1 | -9 | -16 | 7 | -3 | nt
SMILES | ATG4B inh | SKN-1 block | MPTP inh | MT1-MMP act inh | MPTP counter | others
CCOC(=O)/C(=N\Nc1ccccc1[N+](=O)[O-])c1csc(N)n1 | 11 | 1 | 2 | 10 | nt
CCN(CC)c1ccc(N=Cc2ccc(N(CC)CC)cc2O)cc1 | 4 | 8 | 77* | 43 | -8
COc1ccccc1NS(=O)(=O)c1ccc(O)c(C(=O)OCC(=O)Nc2ccccc2F)c1 | -5 | 3 | 0 | 2 | nt
O=C(CSc1ccc(F)cc1)Nc1ccc(Br)cc1 | -2 | -4 | 58* | -2 | 67*
Cc1ccc2nc(N/C(=N/S(=O)(=O)c3ccc(F)cc3F)c3ccccc3)sc2c1 | 35 | -2 | 50* | 1 | 69*
Cc1ccc([N+](=O)[O-])cc1NC(=O)CN(C(=O)c1ccc(Cl)cc1)C1CCCCC1 | -5 | 0 | 14 | -3 | nt
CN(C)CCNS(=O)(=O)c1ccc(N2CCN(c3ccc(F)cc3)CC2)c([N+](=O)[O-])c1 | -6 | 2 | 50* | 6 | -5 | MPTP abs DR=7.1*;MPTP cs DR=20*
Cc1c2n(c3ccccc13)CCN(C)C2 | -12 | 17 | -2 | -2 | nt
CC(=O)c1cccc(NC(=O)Nc2csc3c2CCCC3)c1 | 13 | 10 | 80* | 3 | 94*
NC(=O)c1ncn([C@@H]2O[C@H](CNCc3cc(Cl)ccc3OCc3ccc(Cl)cc3)[C@@H](O)[C@H]2O)n1 | -10 | 3 | 1 | 0 | nt
CN(C)CCC(=O)c1ccc(Cl)cc1 | 1 | 6 | 99* | -1 | 5 | MPTP abs DR=10*;MPTP cs DR=>80
O=C(Nc1ccccc1)Nc1ccc2ccccc2c1 | -9 | 11 | 87* | 1 | 83*
CCOc1ccccc1NC(=O)CN1CCC(NC(=O)c2ccccc2)CC1 | 4 | -2 | 10 | -1 | nt
COc1cccc(S(=O)(=O)Nc2ccc(C(=O)Nc3ccncc3)cc2)c1 | -7 | -3 | 13 | 2 | nt
O=Cc1ccnc(-c2ccc(OC(=O)c3ccco3)cc2)n1 | 18 | -4 | 2 | 3 | nt
COc1ccc(/C(C)=N/OC/C(O)=C(\C#N)c2nc3ccccc3[nH]2)cc1OC | 0 | 6 | 0 | -2 | nt
COc1cccc(CC(=O)OCC(=O)NC(=O)c2ccc(OC(F)F)cc2)c1 | -3 | -6 | -2 | 0 | nt
CCCCn1c(N)c(N(CC(C)C)C(=O)CC2CCCC2)c(=O)[nH]c1=O | 5 | 5 | 1 | -1 | nt
Cc1cccc(NC(=S)NNc2cccc(Cl)c2)c1 | -11 | 11 | 2 | -2 | nt
Cc1cc(C(=O)CSc2nnc(-c3ccccc3)n2Cc2ccc3c(c2)OCO3)c(C)n1C | 3 | 17 | 0 | 3 | nt
Cc1cc(C(=O)N/N=C/c2cccs2)n[nH]1 | 3 | 1 | -2 | 4 | nt
O=C(N/N=C/c1c(O)ccc2ccccc12)c1[nH]ncc1Br | -29 | 7 | 55* | -29 | 55*
O=C(CCC(=O)N1CCOc2ccc(Cl)cc21)NCCCN1CCOCC1 | -6 | 2 | 0 | -5 | nt
FC(F)(F)c1cccc(NC(=S)NC(c2ccccc2)c2ccccc2)c1 | 11 | -3 | 70* | -1 | 83*
